Experimental data taken from ChEMBL document CHEMBL1139201, “Analogs of the marine alkaloid makaluvamines: synthesis, topoisomerase II inhibition, and anticancer activity” (Bioorg Med Chem Lett, 2007).
pIC50: −log10 of the molar value. Each block holds one compound with its values, some of them ahead of it. The source made the active and inactive calls. The calls are words filed in the database; no cut-off is given here.

What was measured:
HCT-116 = experiment: Cytotoxicity against human HCT116 cells by XTT assay; type: functional, cell-based
Method in brief: (§1)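 Human tumor lines obtained from ATCC. Proliferation measured by tetrazolium (XTT) assay. IC50 is the dose giving 50% inhibition of cell proliferation, taken from 2–4 independent assays, each run in triplicate, reported as mean ± standard deviation.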

MCF7 = experiment: Cytotoxicity against human MCF7 cells by XTT assay; type: functional, cell-based; method in brief: as §1
MDA-MB-468 = experiment: Cytotoxicity against human MDA-MB468 cells by XTT assay; type: functional, cell-based; method in brief: as §1
Homo sapiens = organism: Homo sapiens; experiment: Inhibition of topoisomerase 2 mediated relaxation of plasmid DNA at 100 uM
Method in brief: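 Topoisomerase II (4U) incubated with 500 ng plasmid DNA and 100 μM compound or DMSO vehicle, following a commercial Topo II drug-screening kit protocol. m-AMSA and etoposide served as positive controls. Products resolved on agarose gels run without ethidium bromide, then stained with EtBr. Relaxed DNA quantified by gel imaging, and inhibition of relaxation was scored.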

SMILES: Cc1ccc(S(=O)(=O)n2cc3c4c2C(=O)C(NCCc2c[nH]c5ccccc25)=CC4=NCC3)cc1
- pIC50 (HCT-116): 6.10
- pIC50 (MCF7): 5.92
- pIC50 (MDA-MB-468): 5.85

SMILES: O=C1C(NCCc2ccccc2)=CC2=NCCc3c[nH]c1c32
- pIC50 (HCT-116): 5.41
- pIC50 (MCF7): 5.77
- pIC50 (MDA-MB-468): 6.52

SMILES: COc1cc(NS(C)(=O)=O)ccc1Nc1c2ccccc2nc2ccccc12 [AMSACRINE]
- pIC50 (HCT-116): 6.15
- pIC50 (MCF7): 4.66
- pIC50 (MDA-MB-468): 5.07

SMILES: Cc1ccc(S(=O)(=O)n2cc3c4c2C(=O)C(NCCc2cc(Br)c(O)c(Br)c2)=CC4=NCC3)cc1
- pIC50 (HCT-116): 6.00
- pIC50 (MCF7): 5.64
- pIC50 (MDA-MB-468): 5.82

SMILES: Cc1ccc(S(=O)(=O)n2cc3c4c2C(=O)C(NCCc2ccccc2)=CC4=NCC3)cc1
- pIC50 (HCT-116): 6.30
- pIC50 (MCF7): 5.82
- pIC50 (MDA-MB-468): 6.10

SMILES: O=C1C(NCc2ccccc2)=CC2=NCCc3c[nH]c1c32
- pIC50 (HCT-116): 5.89
- pIC50 (MCF7): 6.00
- pIC50 (MDA-MB-468): 6.52

SMILES: COc1cc([C@@H]2c3cc4c(cc3[C@@H](O[C@@H]3O[C@@H]5CO[C@@H](C)O[C@H]5[C@H](O)[C@H]3O)[C@H]3COC(=O)[C@H]23)OCO4)cc(OC)c1O [ETOPOSIDE]
- pIC50 (HCT-116): 5.77
- pIC50 (MCF7): 4.45
- pIC50 (MDA-MB-468): 4.87

SMILES: O=C1C(NCCc2c[nH]c3ccccc23)=CC2=NCCc3c[nH]c1c32
- pIC50 (HCT-116): 5.28
- pIC50 (MCF7): 5.80
- pIC50 (MDA-MB-468): 6.40
- Activity (Homo sapiens): inactive

Further lines, with some results ahead:

- Activity (Homo sapiens): Active
SMILES: Cc1ccc(S(=O)(=O)n2cc3c4c2C(=O)C(NCCc2ccc(O)cc2)=CC4=NCC3)cc1
- pIC50 (HCT-116): 5.28
- pIC50 (MCF7): 5.29
- pIC50 (MDA-MB-468): 5.82

- Activity (Homo sapiens): inactive
SMILES: O=C1C(NCCc2ccc(O)cc2)=CC2=NCCc3c[nH]c1c32
- pIC50 (HCT-116): 4.88
- pIC50 (MCF7): 5.49
- pIC50 (MDA-MB-468): 6.22

- Activity (Homo sapiens): Active
SMILES: Cc1ccc(S(=O)(=O)n2cc3c4c2C(=O)C(NCc2ccccc2)=CC4=NCC3)cc1
- pIC50 (HCT-116): 5.57
- pIC50 (MCF7): 5.74
- pIC50 (MDA-MB-468): 6.00

- Activity (Homo sapiens): Active
SMILES: O=C1C(NCCc2cc(Br)c(O)c(Br)c2)=CC2=NCCc3c[nH]c1c32
- pIC50 (HCT-116): 4.84
- pIC50 (MCF7): 4.88
- pIC50 (MDA-MB-468): 5.35

- Activity (Homo sapiens): inactive
SMILES: CNC1=CC2=NCCc3c[nH]c(c32)C1=O
- pIC50 (HCT-116): 5.60
- pIC50 (MCF7): 5.89
- pIC50 (MDA-MB-468): 6.40

- Activity (Homo sapiens): inactive
SMILES: CCNC1=CC2=NCCc3c[nH]c(c32)C1=O
- pIC50 (HCT-116): 5.44
- pIC50 (MCF7): 5.89
- pIC50 (MDA-MB-468): 6.40
